PHOSPHO1 block: PHOSPHO1 (human) inhibition | AID 1565 | 290,000 tested, 1.1% active | recombinant PHOSPHO1, absorbance phosphatase assay | inhibition, % at 13.3 µM | Q8TCT1; in the data active = inhibition above about 60%
KCNK3 block: human KCNK3 channel inhibition, primary screen. O14649. CHO-KCNK3 thallium flux, FluxOR fluorescence; active compounds read low. B-score at 10 µM. 340,000 tested, 0.84% active. AID 602410;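 active = B-score under library mean minus 4 SD, starting fluorescence ratio at most library mean plus 5 SD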;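 note: more negative B-score means stronger inhibition of thallium flux through KCNK3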
Target sequence (O14649 whole entry, looked up): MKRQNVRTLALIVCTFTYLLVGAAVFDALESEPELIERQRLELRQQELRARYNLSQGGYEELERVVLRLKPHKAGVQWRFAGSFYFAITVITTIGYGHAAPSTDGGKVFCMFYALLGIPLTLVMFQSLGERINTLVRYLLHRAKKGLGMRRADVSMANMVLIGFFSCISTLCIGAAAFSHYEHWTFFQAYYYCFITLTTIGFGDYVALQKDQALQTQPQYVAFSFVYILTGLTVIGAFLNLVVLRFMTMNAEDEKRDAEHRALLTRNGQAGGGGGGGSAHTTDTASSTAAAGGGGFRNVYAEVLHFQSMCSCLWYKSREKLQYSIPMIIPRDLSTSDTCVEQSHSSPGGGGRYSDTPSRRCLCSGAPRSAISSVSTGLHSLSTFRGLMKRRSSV
KCNQ1 inh: blocks the human KCNQ1 potassium channel | B-score at 10 µM | 310,000 tested, 1.3% active | P51787 | CHO-K1 KCNQ1, FluxOR thallium flux fluorescence; active compounds read high;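 active = compounds whose thallium flux B-score, printed positive for inhibition, exceeds three library SD while starting fluorescence stays within three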;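 note: channel opened by potassium depolarization with thallium stimulus after 20 min compound exposure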
KCNK9 inh: inhibitors of human KCNK9 two-pore domain potassium channel; AID 488922; 310,000 tested, 1.2% active; B-score at 10 µM; HEK293 KCNK9, FluxOR thallium flux fluorescence; active compounds read low; Q9NPC2;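 active = ratio B-score over 3 SD below the library mean, with starting fluorescence within 5 SD of its mean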;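 note: negative B-score means less thallium flux so channel inhibition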
hERG protect: hERG (human) protection from proarrhythmic block | CHO-hERG, FluxOR thallium flux, dofetilide IC70 present | Q12809 | activation (rescue from dofetilide block), less the hit threshold, % at 10 µM | AID 1511 | 310,000 tested, 0.51% active;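 active = activation above the mean of controls blocked by dofetilide plus 5 SD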;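 note: thallium influx through hERG after potassium depolarization seen as dye fluorescence rise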
KCNQ1 act: potentiators or activators of human KCNQ1 potassium channel | P51787 | CHO-K1 KCNQ1, thallium flux FluxOR fluorescence; active compounds read high | B-score at 10 µM | 310,000 tested, 0.35% active;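 active = fluorescence ratio B-score, a plate-corrected score, at least three library SD, with initial intensity B-score within 5 SD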
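System: CHO-K1 cells stably expressing KCNQ1 / Medium: assay buffer for compound exposure, DMSO matched across wells / Reagent: thallium- and potassium-containing depolarizing buffer / Compound: one concentration, matched DMSO / Incubation: 20 min compound pretreatment at room temperature / Measured by: kinetic FluxOR fluorescence, 10 s baseline plus 110 s post-stimulus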
* hit, by the source's call; i = inactive; / = no result shown. An excerpt weighted towards active compounds, which were near 4% of everything screened.

SMILES | PHOSPHO1 block | KCNK3 block | KCNQ1 inh | KCNK9 inh | hERG protect | KCNQ1 act
Clc1ccc(Cl)c(-c2nn3c(COc4ccccc4)nnc3s2)c1 | 52 | i | i | i | -6 | i
CCC1CC2(C)NC(=O)c3c(sc4c3CC(C)(C)OC4)N2C1=O (centres undefined) | 84* | i | i | i | -10 | i
CC1(C)NC(=O)N(CC(=O)N2CCN(S(=O)(=O)c3cc(Cl)ccc3Cl)CC2)C1=O | / | i | / | / | / | /
CN1CCN(CCCNC(=O)c2ccc(/C=C3\Oc4ccccc4N(Cc4ccccc4F)C3=O)cc2)CC1 | 36 | i | i | i | -20 | i
COc1ccc(C2c3ccc4ccccc4c3Oc3ncn(CCCO)c(=N)c32)cc1OC (centres undefined) | 28 | i | i | i | -12 | 9*
O=C(NC(=S)NCc1ccccc1)c1ccccc1Br | 14 | i | i | i | -4 | i
C=CCOC(=O)C1=C[C@H](c2csc3ccccc23)C[C@H](OCc2ccc(CO)cc2)O1 | / | i | 6* | i | -20 | i
CCOc1ccc(C(O)(c2ccccc2OC)C(CN2CCCC2)c2ccccc2)cc1 (centres undefined) | 24 | i | 11* | i | -12 | i
O=C(CCCn1c(=S)[nH]c2cc3c(cc2c1=O)OCO3)NCc1ccco1 | -151 | i | i | i | -6 | i
CC1CCN(CCOCCOc2ccc(Cl)cc2Br)CC1 | 14 | i | 6* | i | -9 | i
Cc1[nH]n2c(=O)cc(C(C)(C)C)nc2c1-c1ccccc1 | 21 | i | i | i | 8.6* | 15*
CCn1c(Cc2ccccc2)nnc1SCC(=O)Nc1nccs1 | -53 | i | i | i | -7 | i
O=S(=O)(Nc1ccccc1N1CCOCC1)c1ccccc1C(F)(F)F | / | -10* | / | / | / | /
O=C(CSc1nnc([C@@H]2CCCN2)o1)c1ccc(Cl)cc1 | 74* | i | i | i | -10 | i
CCCOc1ccc(-c2nc(OC)c3ccccc3n2)cc1 | 30 | i | i | -6.6* | -3 | i
CCOC(=O)C1=C(C)N=C2SCCC(=O)N2C1c1cc(Br)ccc1OC (centres undefined) | / | i | i | i | -5 | i
Cc1ccc(CN2C(=O)C(Cc3ccccc3)Nc3ncnc(N4CCN(c5ccccc5)CC4)c32)cc1 (centres undefined) | / | i | i | i | -14 | i
CCc1ccc(NC(=S)NNC(=O)c2ccccc2OC(F)F)cc1 | 30 | / | i | i | 2 | i
CCOc1ccc(NC(=O)c2ccc3c(=O)n4c(nc3c2)CCCCC4)cc1 | 53 | i | i | i | -5 | i
O=C(O)c1ccc(N2CC3CC(C2)c2cccc(=O)n2C3)c(NC(=S)Nc2ccc(Br)cc2)c1 (centres undefined) | 51 | i | 6* | i | -18 | i
Cc1ccccc1N(CC(=O)Nc1ccc(S(=O)(=O)N2CCOCC2)cc1)S(C)(=O)=O | 63* | i | i | i | -18 | i
C=CCNc1sc(C(=O)c2ccc(Br)s2)c(N)c1C#N | 82* | i | i | i | -14 | i
O=c1[nH]c(-c2ccccc2)c(-c2ccccc2)nc1[N+](=O)[O-] | 5 | i | i | i | -2 | i
Oc1[nH]c2ccccc2c1N=Nc1ccccn1 | / | i | / | / | / | /
O=C(NCc1ccccc1)c1ccc2c(=O)[nH]c3c(C(=O)NCC4CCCO4)sc(=S)n3c2c1 (centres undefined) | 32 | i | 8* | i | -20 | i
SMILES | PHOSPHO1 block | KCNK3 block | KCNQ1 inh | KCNK9 inh | hERG protect | KCNQ1 act
O=C(NC(=S)NNC(=O)c1ccccc1O)c1cccs1 | 0 | i | i | i | -15 | i
CC(C)Cn1cnc2c1c(=O)[nH]c(=O)n2Cc1ccccc1 | 31 | i | i | i | -3 | i
COc1ccc(OCCSc2nnc(-c3ccccc3)n2N)cc1 | -4 | i | i | i | -4 | i
O=C(Nc1cccc2c1[nH]c1ccccc12)C(F)(F)F | -8 | i | 6* | i | -3 | i
CC(Sc1ccc(Cl)cc1)C(=O)NNC(=O)c1ccccc1O (centres undefined) | 0 | i | 6* | i | -13 | i
Cc1ccc(NC(=O)CN(C)C(=O)CSc2nc(C)cs2)cc1 | -1 | i | i | i | -5 | i
COCCCNC(=O)c1ccc2c3c(onc13)-c1ccccc1C2=O | 29 | i | 10* | i | -56 | i
Cc1ccc(Cl)cc1N1CCN(S(=O)(=O)c2c(C(=O)N3CCOCC3)c(C)n(C)c2C)CC1 | 53 | i | i | i | -20 | i
O=C(CCn1c2c(c3ccccc31)CCCC2)NNC(=O)c1ccccc1Cl | -12 | i | i | i | 4.7* | i
CC(=O)c1c(O)c(C)c(O)c2c1OC1=CC(=O)C(C(C)=O)C(=O)[C@@]12C (some centres undefined) | 36 | i | 7* | i | -18 | i
c1ccc(C(c2ccccc2)N2CCN(c3ccc4ccccc4n3)CC2)cc1 | 19 | i | i | -7.8* | -10 | i
O=C(Cn1[nH]c(=O)c2ccccc2c1=O)NCC1COc2ccccc2O1 (centres undefined) | / | i | / | / | / | /
CCOc1ccc(N(C)S(=O)(=O)c2c[nH]c(C(=O)OC)c2)cc1 | 65* | i | i | i | -6 | i
COc1ccc(C(=O)NC(=S)N(C)C2CCCCC2)cc1Br | 9 | i | i | i | 6.2* | i
CCOC(=O)C1CCN(Cc2ccc(Cl)c(Cl)c2)CC1 | -5 | i | i | i | -1 | i
Cc1cccc(C(=O)N2c3ccccc3C(=O)OC2c2ccc3c(c2)OCO3)c1 (centres undefined) | 15 | i | i | i | -6 | i
COc1ccc([C@H]2C=C(C(=O)O)O[C@@H](OCc3ccc(CO)cc3)C2)cc1 | 39 | i | i | i | -8 | i
Cc1nc(NC(=O)/C=C/c2ccccc2)sc1C(=O)Nc1ccc(Cl)cc1 | 65* | i | i | i | -7 | i
COCC1CCCN(C(=O)c2cc(COc3cncc(Cl)c3)on2)C1 (centres undefined) | 9 | i | i | i | -1 | i
